Experiments:
VIM-2 = VIM-2 (Escherichia coli, UniProt Q5U7L7); assay: MBL enzyme inhibition assay, fluorescent cephalosporin substrate FC5; format: biochemical
Outline: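 VIM-2 was expressed from a donated plasmid construct and purified. Test compound was serially diluted in 50 mM HEPES pH 7.2 containing 0.01% Triton X-100 and 1 μM ZnSO4, then preincubated for 15 min at 25 °C with 100 pM enzyme. Fluorescent cephalosporin FC536 (0.5 μM) was added and fluorescence (λex 380, λem 460 nm) followed over 30–40 scans. IC50 was fitted from initial rates against concentration.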

NDM-1 = NDM-1 (Klebsiella pneumoniae, UniProt C7C422); assay: MBL enzyme inhibition assay, fluorescent cephalosporin substrate FC5; format: biochemical
[1] = tested on: panel of carbapenem-resistant clinical isolates of Gram-negative bacteria; assay: Single concentration synergy assay, summary over the panel; format: cell-based; conditions: for Reduction of MIC of Meropenem, in most cases: inhibitor at 32 μg/mL, strains expressing IMP-type enzymes
Outline: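 CLSI broth microdilution. Isolates grown overnight on blood agar at 37 °C, then in TSB at 37 °C with shaking to OD600 0.5, and diluted in Mueller-Hinton broth. Meropenem serially diluted in MHB with test compound at a fixed 32 μg/mL final. Incubated 37 °C with shaking for 16–20 h. MIC is the lowest concentration with no visible growth, as the median of triplicates.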

IMP-28 = assay: MBL enzyme inhibition assay, fluorescent cephalosporin substrate FC5; format: biochemical; conditions: read-out: IC50 against IMP-28; 60 pM IMP-28, 1 μM ZnSO4; mean ± SD
Outline: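 Recombinant C-terminal His-tagged IMP-28 (pET28b construct). Serial dilutions of test compound were made in 50 mM HEPES pH 7.2 with 0.01% Triton X-100 and 1 μM ZnSO4. Enzyme (60 pM) was preincubated with compound for 15 min at 25 °C. FC536 (16 μM) was added and fluorescence (ex 380/em 460 nm) read immediately over 30–40 cycles. IC50 was curve-fitted from initial velocities versus inhibitor concentration.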

[2] = tested on: E. coli RC0089 (clinical NDM-1 positive isolate); assay: OD600 checkerboard assay with Meropenem; format: cell-based; conditions: E. coli expressing NDM-1

Sequence of NDM-1 (C7C422 29-270, looked up, species assumed): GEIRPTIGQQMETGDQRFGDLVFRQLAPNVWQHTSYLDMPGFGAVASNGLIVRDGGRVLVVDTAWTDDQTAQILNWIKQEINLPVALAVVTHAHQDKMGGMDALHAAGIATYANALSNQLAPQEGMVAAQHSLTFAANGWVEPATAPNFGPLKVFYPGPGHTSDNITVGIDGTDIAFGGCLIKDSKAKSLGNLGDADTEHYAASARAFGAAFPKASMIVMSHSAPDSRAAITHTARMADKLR

Row | Structure (SMILES) | IC50 (VIM-2) [µM] | IC50 (NDM-1) [µM] | Effect of zinc sulfate concentration on IC50 against NDM-1 (NDM-1; zinc sulfate 0.1 to 20 μM) | Reduction of MIC of Meropenem, in most cases [1] [fold] | IC50 (IMP-28) [µM] | Relationship with Meropenem in checkerboard (in words) [2] | Synergy with Meropenem against strains expressing serine-carbapenemases ([1]; KPC-2 and OXA-48) | Antibacterial activity of the inhibitor alone ([1]; highest tested concentration 256 μg/mL)
1 | O=C(O)c1cccc(C(=O)O)n1 [DPA, 2,6-Dipicolinic acid, reference compound] | 2.9 ± 0.5 | 3.8 ± 0.04 | zinc-dependent effect | ≤ 4 | 17 ± 1 |  |  | 
2 | O=C(O)CN(CC(=O)O)CC(=O)O [compound 3, Nitrilotriacetic acid] | ~2.4 |  |  | ≤ 4 | 112 ± 3 | strong synergistic relationship | complete lack of synergy | no antibacterial activity
